This note sets out measurements from PMC5189983 (Biomaterials, 2016).

The subject of series [1] is 2D2 CD4+ T cells. Put plainly: DC/2D2 T cell co-culture, T cell proliferation. The class given is cell-based, mice. To be noted: 48 hours co-culture, dye dilution. In short, it runs like this:
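Splenic CD11c+ DCs from female C57BL/6 mice were isolated by positive selection and plated at 100,000/well in RPMI 1640 with 10% FBS at 37°C and 5% CO2. They were stimulated with CpG (5 µg/mL) plus complex or free controls for 24 h. Splenic CD4+ T cells from 2D2 mice were isolated by negative selection and labelled with eFluor 670 dye. They were co-cultured with the DCs for 48 h, then stained with DAPI and anti-CD4, and dye dilution was read by flow cytometry.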

In series [2] the test system is EAE. Put plainly: EAE mouse model of MS. The class given is in vivo, C57BL/6 female mice. The following applies: 50 µg free GpG on days 5, 10, and 15.

For the substance 5’-TCCATGACGTTCCTGACGTT-3’ [CpG], in series [1], the “CD4+ T cell proliferation” value is “did not cause any proliferation”.
As to “5’-TGACTGTGAAGGTTAGAGATGA-3’ (DNA TGACTGTGAAGGTTAGAGATGA; chemistry not given here) [GpG]”, the “therapeutic effect relative to untreated mice” value in series [2] is listed as “no therapeutic effect”.
